Here are results for 37 compounds from PubChem BioAssay.

Some of the results follow. Unmarked numbers belong to inactive results. Calls of active or inactive are those of the source.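 How the source made its calls, unless noted: active means mean inhibition over three repeats above a set limit taken from the earlier primary screen (cut at about 38% in these data); inactive means the rest.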

In experiment [1] the target is (Lyso)-N-acylphosphatidylethanolamine lipase (Mus musculus) (UniProt Q8VD66). In words: mouse ABHD4 hydrolase blockers, triplicate – biochemical, fluorescence polarization, confirmation (AID 720658;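 active means mean inhibition across replicates above the hit cutoff set in the primary screen, cut at about 30% in these data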;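 further: 0% = wild-type ABHD4 with DMSO and 100% = catalytically dead S159A mutant with DMSO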). To be noted: purified mABHD4, FP-Rh probe fluorescence polarization; at 8.92 µM; hits give high values. Summed up: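 material = wild-type mouse ABHD4 | signal = fluorescence polarization, excitation 525 nm, emission 598 nm | times = 45 min compound pretreatment plus 60 min FP-Rh labeling, 25 °C | also added = Rhodamine-tagged fluorophosphonate probe FP-Rh | read-out = percent inhibition scaled between wild-type DMSO and S159A mutant wells | medium = HEPES-saline buffer with 0.01% Pluronic F-127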

Experiment [2] can be described thus: VP16-driven transactivation reporter suppression – cell-based, luminescence, HEK293, counter-screen for COUP-TFII antagonist project (AID 687007; in the data active means inhibition above about 13%). The following applies: HEK293 Gal4-VP16 luciferase reporter, at 8.5 µM, hits give high values.
The target in experiment [3] is COUP transcription factor 2 (Homo sapiens) (UniProt P24468). The experiment is described as follows: retest of COUP-TFII reporter suppressors – cell-based, luciferase reporter, HEK293, triplicate, confirmation (AID 687008).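 Further: 100% = cells given the luciferase reporter alone without the COUP-TF2 vector.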 To be noted: HEK293 NGFI-A luciferase reporter, luminescence; at 8.5 µM; hits give high values.
The nature of experiment [4]: BSA probe fluorescence interference – biochemical, TAMRA-labeled BSA, counter-screen for TCR-CD3 interaction inhibitor project (AID 652035; in the data active means inhibition above about 23%;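 further: 0% = buffer low control and 100% = reference high control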). The following applies: TAMRA-labeled BSA probe fluorescence counterscreen; at 9.4 µM; hits give high values.
In experiment [5] the test system is T-cell receptor (TCR)-CD3 interaction, human. In words: blockers of TCR binding to CD3 – biochemical, fluorescence, TAMRA-labeled TCR probe, confirmation (AID 652036; in the data active means inhibition above about 19%). To be noted: TAMRA-labeled TCR probe fluorescence binding assay; at 9.4 µM; hits give high values.

COUP transcription factor 2 (Homo sapiens), sequence (P24468 whole entry, looked up): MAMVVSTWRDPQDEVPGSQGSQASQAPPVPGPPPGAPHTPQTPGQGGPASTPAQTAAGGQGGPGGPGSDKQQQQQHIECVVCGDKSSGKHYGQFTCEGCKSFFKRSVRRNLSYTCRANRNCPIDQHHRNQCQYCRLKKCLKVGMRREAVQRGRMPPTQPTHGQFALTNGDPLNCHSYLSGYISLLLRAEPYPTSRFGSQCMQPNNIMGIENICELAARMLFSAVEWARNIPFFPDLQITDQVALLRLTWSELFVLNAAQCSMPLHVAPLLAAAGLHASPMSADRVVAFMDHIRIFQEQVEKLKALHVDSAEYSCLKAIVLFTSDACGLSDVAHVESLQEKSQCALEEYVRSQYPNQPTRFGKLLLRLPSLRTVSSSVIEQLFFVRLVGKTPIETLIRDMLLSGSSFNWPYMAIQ
(Lyso)-N-acylphosphatidylethanolamine lipase (Mus musculus), sequence (Q8VD66 whole entry, looked up): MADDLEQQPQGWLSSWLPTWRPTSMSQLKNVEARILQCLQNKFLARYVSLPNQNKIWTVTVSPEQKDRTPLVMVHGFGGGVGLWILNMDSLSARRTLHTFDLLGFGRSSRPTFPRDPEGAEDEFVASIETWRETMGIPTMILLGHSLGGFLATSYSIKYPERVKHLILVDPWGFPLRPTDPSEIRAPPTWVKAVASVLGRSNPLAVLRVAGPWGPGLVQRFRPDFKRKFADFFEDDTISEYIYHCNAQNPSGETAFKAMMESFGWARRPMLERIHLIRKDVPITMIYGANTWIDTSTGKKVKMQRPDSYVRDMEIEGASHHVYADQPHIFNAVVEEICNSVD

`Cc1oc2cc(Br)c(O)c(Br)c2c1C(=O)c1ccccc1`: the inhibition in experiment [1] is 53% (active). Take `CN(C(=O)c1cccc(NC(=O)Cc2cccc([N+](=O)[O-])c2)c1)C1CCCCC1`: the inhibition in experiment [2] is -3.36%; in experiment [3], 1.83%. Turning to `C/C=C/C=C/C(=O)O`, the figures for the inhibition in experiment [4] and in experiment [5] were 3.35% and 6.03%, respectively. With `CCOc1ccc2nc(Nc3nc4ccc(NC(C)=O)cc4s3)sc2c1`, the inhibition in experiment [1] was 30.9% (active).

In the case of `O=C(Nc1ccc(S(=O)(=O)NCC2CCCO2)cc1)c1ccc(F)cc1` (stereo not drawn), the inhibition was 3.93% in experiment [2] and 13.8% in experiment [3]. On the same counts, the results for `NS(=O)(=O)c1ccc(CCNC(=O)c2ccc(Cl)c(S(=O)(=O)N3CCCCCC3)c2)cc1` are 5.82% and 39.1% (active). For `Cc1cc2ccccc2n1CCNC(=O)COc1ccc2ccccc2c1`, the inhibition was 8.77% in experiment [4], 2.99% in experiment [5] and 1.54% in experiment [1]. For the compound `O=C(c1cc(C(=O)N2CCN(c3ccc(F)cc3)CC2)cc([N+](=O)[O-])c1)N1CCN(c2ccc(F)cc2)CC1`, the results for the inhibition in experiment [2] and in experiment [3] were -2.78% and 46.7% (active), respectively.

For `CC/C(=C(/c1ccccc1)c1ccc(OCC[N+](C)(C)C)cc1)c1ccccc1`, the inhibition in experiment [1] is 36.6% (active). As to `Cc1ccccc1CS(=O)(=O)Cc1ccc(C(=O)Nc2ccc(Cl)cc2)o1`, the inhibition in experiment [2] was -1.58%; in experiment [3], 41.5% (active). In the same order, the values of `CCC(=O)Nc1ccc(C(=O)CSc2nnc(CNc3ccc(Cl)cc3)o2)cc1OC` are -6.4% and 17.3%. On the same counts, the results for `Cc1ccc(-n2nc3c(=O)n(C(C)C(=O)NCc4ccc5c(c4)OCO5)nc(C)c3c2C)cc1` (stereo not drawn) are -6.28% and 11.8%. With `O=S1(=O)c2c(cccc2N2CCCC2)O[C@H](COCc2ccccc2)CN1C1CC1`, the results for the inhibition in experiment [4] and in experiment [5] were -4.17% and 1.77%, respectively. For `N#CC(C#N)=CN=c1ccn(Cc2ccc(Cl)cc2Cl)cc1`, the inhibition in experiment [2] is -2.5%; in experiment [3], 9.12%.

With `O=C(Nc1ccc(S(=O)(=O)N2CCOCC2)cc1)C1CCN(S(=O)(=O)c2ccc(Cl)cc2)CC1`, the inhibition was 0.86% in experiment [2] and 12.2% in experiment [3]. `CCC(=O)NC(=S)Nc1ccc(NC(=O)c2ccco2)c(Cl)c1`: the inhibition was 3.69% in experiment [4] and 13.4% in experiment [5].

As to `NS(=O)(=O)c1ccc(CCNc2nc(C(F)(F)F)nc3ccccc23)cc1`, the results for the inhibition in experiment [2] and in experiment [3] were -10.4% and 0.16%, respectively. In the same order, the values of `CCCCn1c(SCc2ncc(-c3ccccc3)o2)nc2cc(S(N)(=O)=O)ccc21` are 6.53% and 14.4%. Take `Cc1ccc(OCC(=O)Nc2ccc(N3CCN(C(=O)c4ccco4)CC3)cc2)c(C)c1`: the inhibition is 4.51% in experiment [2] and 24.3% in experiment [3].

On to `CN(CCc1ccccc1)C(=O)c1cccc(NC(=O)Cc2cccc(NC(=O)C3CCCN(C(=O)CCc4ccccc4)C3)c2)c1` (stereo not drawn), for which the results for the inhibition in experiment [2] and in experiment [3] were -3.76% and 15.9%, respectively. On to `OCCNc1nc(Nc2ccc(Cl)c(Cl)c2)nc2ccccc12`, for which the inhibition in experiment [1] was 40.4% (active). For `Cc1ccc(CNC(=O)Nc2nnc([C@H]3C[C@H](O)[C@@H](CO)O3)s2)cc1`, the inhibition is -1.25% in experiment [2] and 11.2% in experiment [3]. In the same order, the values of `CCOC(=O)C1(CCOc2ccccc2)CCN(Cc2cc(OC)cc(OC)c2)CC1` are 6.8% and 9.24%. For `O=S(=O)(O)c1cc2onnc2c2ccccc12`, the inhibition was 11% in experiment [4] and 4.6% in experiment [5].

Consider `COc1ccc(OC)c(CNC(=O)Cn2nc(C)c3c(C)n(-c4ccc(C)cc4)nc3c2=O)c1`, for which the inhibition in experiment [2] is -4.78%; in experiment [3], 51.1% (active).

As to `CCOC(=O)N1CCN(C(=O)C[C@@H]2C(=O)N(CCc3ccc(Cl)cc3)C3=CCCC[C@]32C(=O)OCC)CC1`, the figures for the inhibition in experiment [2] and in experiment [3] were -8.45% and 9.27%, respectively. In the same order, the values of `Cc1ccccc1OCC(=O)Nc1ccc(N2CCN(C(=O)C(C)C)CC2)c(Cl)c1` are -4.24% and 10.5%. In the case of `CN(C)CCNC(=O)C(C(=O)c1ccccc1)n1ccccc1=O` (stereo not drawn), the inhibition is -0.25% in experiment [4] and 2.79% in experiment [5]. For `COc1ccc(NC(=O)C2Cc3c(-c4cccc(NC(C)=O)c4)ccnc3O2)cc1OC` (stereo not drawn), the inhibition is -1.35% in experiment [2] and 14.6% in experiment [3].

`Oc1ccc(/C=N/Nc2ccc(C(F)(F)F)cn2)cc1O`: the inhibition in experiment [1] was 34% (active). `Cc1nc(C(=O)NCc2ccccc2)sc1C1(C)CC(c2cccnc2)=NO1` (stereo not drawn): the results for the inhibition in experiment [2] and in experiment [3] were -2.73% and 6.06%, respectively.

For the compound `c1ccc(Cc2ccc(OCCn3ccnc3)cc2)cc1`, the inhibition is -6.15% in experiment [2] and 9.96% in experiment [3].

In the case of `CC(C)COC(=O)n1c(=O)oc2ccc(S(=O)(=O)N3CCCCC3)cc21`, the inhibition in experiment [1] was 49.4% (active). Regarding `CN(c1cccc(NC(=O)c2ccc(CN3CCc4ccccc4C3)cc2)c1)S(C)(=O)=O`, the inhibition in experiment [2] was 4.04%; in experiment [3] it was 41.2% (active). On the same counts, the results for `CCc1ccc(-c2nc(SCC(=O)NC3CCCC3)n[nH]2)cc1` are -22.9% and 11.9%. As to `CC1CCN(c2ccc(C(=O)O)cc2NS(=O)(=O)c2ccc(Br)s2)CC1`, in experiment [1], the inhibition was 47.5% (active). As for `Cc1ccc(NC(=O)C2CC(=O)N(c3ccc4c(c3)OCCO4)C2)cc1S(=O)(=O)N1CCCCCC1` (stereo not drawn), the inhibition in experiment [2] is -2.18%; in experiment [3], 14.1%.
